Screening data deposited in PubChem by several laboratories.
Only some compounds are listed: those with a hit (about 3.9% of all), similar ones and a draw of the others.
NF-kB neuron act: NF-kB expression increase, human neuronal cells | NF-kB reporter expression; hits give high values | fold change at 12.5 µM | 1.6% of 190,000 active | AID 1239; in the data active means fold change above about 3.3
FLuc inhib CS: inhibits firefly luciferase, flagging false hits in luciferase inhibition screens; P08659; ATPLite firefly luciferase biochemical luminescence, 10 min; inhibition, % at 10 µM; 1.5% of 200,000 active; AID 1006;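 active means inhibition above about 50% when tested at 10 µM, limit read from the data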
STAT1 act: increases IFN-gamma driven STAT1 reporter signal. NIH 3T3 STAT1-luciferase reporter, luminescence; 100% = IFN-gamma alone, no compound. 2.6% of 200,000 active. AID 932. activation (% of control), % at 5.5 µM;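 active means activation above the screen-wide mean activation plus 3 SD, cut at about 130% in these data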;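 further: raw ratio to IFN-gamma control signal so 100% means no change and 0% no light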
APP 5'UTR act: APP 5'UTR luciferase reporter activation; SH-SY5Y APP 5'UTR luciferase reporter, luminescence; zero percent = DMSO vehicle wells; activation, % at 2 µM; 1% of 190,000 active; AID 1276;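 active means activation above a set limit, based on mean plus 3 SD of controls, cut at about 140% in these data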
Rad51 HR inh: blocks human Rad51 in homologous recombination; 0.085% of 200,000 active; hRad51 DNA strand exchange, fluorescence dequenching; inhibition, % at 10 µM;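 active means inhibition above 40% at the single screening dose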;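 further: 0% = DMSO control wells and 100% = blanks with heterologous ssDNA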
Target sequence (Q06609 whole entry, looked up): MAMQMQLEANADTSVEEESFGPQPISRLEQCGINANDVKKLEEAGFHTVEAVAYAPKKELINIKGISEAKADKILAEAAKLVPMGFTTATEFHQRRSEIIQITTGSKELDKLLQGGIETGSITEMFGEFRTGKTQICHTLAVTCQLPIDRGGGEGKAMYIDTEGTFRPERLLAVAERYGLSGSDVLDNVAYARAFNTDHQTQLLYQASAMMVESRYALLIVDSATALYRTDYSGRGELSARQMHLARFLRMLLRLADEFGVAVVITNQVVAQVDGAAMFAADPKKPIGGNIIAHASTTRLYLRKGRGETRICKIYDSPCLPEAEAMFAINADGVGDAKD
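Material: human Rad51–ssDNA filaments; Probe or stimulus: labelled 47-mer dsDNA for strand exchange; Doses: single 10 µM dose; Incubation: 37 °C 15-min filament assembly, 30-min compound preincubation, 15-min exchange; Technique: FRET fluorescence dequenching, excitation 485 nm, emission 520 nm; Measure: Fluorescence-based percent inhibition, control- and blank-normalised; Benchmarks: plate control and blank wells.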
FLuc stim CS: firefly luciferase counter-screen for stimulation assays | 200,000 tested, under 10 active | activation factor at 10 µM | ATPlite luciferase biochemical, luminescence, 10 min; 0 = ATP-free wells, 1 = DMSO control;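 active means luciferase activation factor, scaled between plate controls, of at least 2 with compound at 10 µM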
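test system = cell-free luciferase reagent | medium = PBS as buffer for the ATP substrate | dosing = test compounds dosed from 2 mM stocks in 100% DMSO | incubation = 10 min at ambient temperature | detection = luminescence measurement of luciferase light output | benchmarks = low control with PBS replacing ATP, high control enzyme plus ATP without compound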
Starred values were filed as active, the others as inactive; x = no result given.

SMILES	NF-kB neuron act	FLuc inhib CS	STAT1 act	APP 5'UTR act	Rad51 HR inh	FLuc stim CS
CC(=O)c1ccc(NC(=S)N2CCCC(CO)C2)cc1 (stereo not drawn)	2.4	52*	114	25	-3	0.5
COc1cc(C=O)ccc1OCc1ccccc1Br	1.7	45	116	24	8	0.5
CCCC(=O)Nc1cccc(C(=O)Nc2ccccc2OCC)c1	1.3	-2	101	9	8	1
CCc1nnc(NC(=O)Cc2ccc(Br)cc2)s1	0.99	-2	100	10	-2	1
Cc1ccc2oc(-c3ccc(NC(=O)c4ccc5c(c4)OCO5)cc3)nc2c1	1.3	-3	98	-1	-8	1
CCOc1ccccc1-n1nnnc1SC(C)C(=O)OC (stereo not drawn)	1.1	-5	95	-5	0	1
O=C(OCc1ccccc1)c1cccc(-c2nnc(-c3ccccc3)o2)c1	2	-8	93	5	-4	1.1
Cc1ccccc1-c1nnc(SCc2ccccc2F)o1	6.4*	18	148*	142*	1	0.8
N#C/C(=N\Nc1ccccc1[N+](=O)[O-])C(=N)N1CCCCC1	5.6*	82*	136*	176*	-1	0.2
O=c1oc2ccccc2cc1-c1nc2c(s1)CCCC2	1.7	67*	71	188*	x	0.3
CN=C(Nc1cccc(OC)c1)SC1CC(=O)N(c2ccc(C(=O)O)cc2)C1=O (stereo not drawn)	1.1	-9	93	6	8	1.1
CCOc1ccc(NC(=O)Nc2ccc3c(c2)nc(C)n3C)cc1	x	x	x	x	3	x
CCC/C(=N\NC(=O)c1csc(C)c1C)c1cccs1	1.8	42	118	45	-2	0.6
Cc1ccc(N2C(=O)N(CC(=O)N3CCOCC3)C(=O)C2C)cc1 (stereo not drawn)	1.5	-4	102	-1	1	1
CC(C)C(=O)Nc1cccc(C(=O)OCC(=O)c2ccc(Cl)cc2Cl)c1	1.3	54*	98	5	1	0.5
COC(=O)[C@@H]1CCCN1C(=O)CCc1nnc(CCC2CCCCC2)o1	2.6	0	139*	55	-2	1
COc1ccc2c(c1OC)C(=O)N(c1ccc(C)c(C)c1)C2=O	1.6	5	117	-9	6	0.9
O=C(NCc1cccc(F)c1)C1CCN(S(=O)(=O)Cc2ccccc2)CC1	0.91	-4	106	-10	-5	1
CSc1ccc(-c2nnn(Cc3ccc(Br)cc3)n2)cc1	1.6	-10	105	-4	6	1.1
COC(=O)c1ccc2nc(NC(=O)C3CCCCC3)sc2c1	1.6	2	124	141*	x	1
O=S(=O)(c1ccccc1)c1cnc(-c2ccccc2)nc1N1CCCC1	1.6	-6	146*	-13	x	1.1
CC/C(=N\NC(=O)CSc1ncccn1)c1ccc2c(c1)OCCO2	1	-2	91	-6	12	1
CCCCCC(=O)Nc1cccc2ccccc12	1.5	-6	94	11	43*	1.1
CCn1nnc(NC(=O)c2ccc(C(C)(C)C)cc2)n1	3.7*	82*	117	97	6	0.2
COCCCNC(=S)Nc1c(C)cc(C)cc1C	x	x	x	x	27	x
SMILES	NF-kB neuron act	FLuc inhib CS	STAT1 act	APP 5'UTR act	Rad51 HR inh	FLuc stim CS
COc1ccc(NC(=O)c2ccc(-c3ccc([N+](=O)[O-])cc3)o2)cc1	1.1	3	108	19	8	1
Cc1cccnc1NCc1ccc(O)c2ncccc12	8.6*	-5	96	-6	-1	1.1
O=C(Nc1ccccc1Cl)c1ccc(-c2ccccn2)s1	x	x	x	x	-3	x
Cc1nc(-c2ccc(NC(=O)c3ccccc3)cc2)cs1	7.5*	88*	72	184*	10	0.1
COc1ccc(-c2ccc(SC)nn2)cc1	x	94*	46	114	x	0.1
Fc1ccc(-c2csc(N3CCC(c4ccccc4)C3)n2)cc1 (stereo not drawn)	3.9*	34	147*	43	-10	0.7
CC(C)(C)C(=O)Nc1nc(-c2ccc3c(c2)OCO3)cs1	5.7*	13	139*	157*	x	0.9
COc1cc(C(=O)Nc2cc(C)ccn2)cc(OC)c1OC	1.2	-3	98	16	-4	1
COC(=O)C1=C(O)/C(=C\c2cc(C)n(-c3ccccc3F)c2C)N=C1C	1.5	64*	102	36	-21	0.4
CN(C)/C=C/C(=O)c1ncc(C(F)(F)F)cc1Cl	0.99	-4	106	1	14	1
Cc1c(C(=O)NCCc2ccc3c(c2)OCCO3)oc2ccccc12	0.97	5	98	-1	5	0.9
N#CCC(=O)Nc1ccc(C(=O)OCC(=O)c2ccc3c(c2)OCCO3)cc1	4.6*	35	116	112	-28	0.6
CCN1CCN(c2ccc(NC(=O)c3ccc([N+](=O)[O-])o3)cc2Cl)CC1	2.3	-2	148*	-94	10	1
CCOC(=O)c1sc(-c2ccccc2)cc1N	2.5	8	132*	86	2	0.9
Cc1ccc(CSc2nnc(-c3ccco3)o2)cc1	3.9*	15	125	53	x	0.9
CC(=O)Nc1ccc2oc(-c3cc(F)c(F)cc3Cl)nc2c1	6.1*	30	148*	33	-7	0.7
O=C(Nc1ccc(-c2cn3ccsc3n2)cc1)C1CCCC1	4*	88*	123	127	-2	0.1
CN1C(=O)C2(Oc3ccccc3C3CC(c4ccccc4)=NN32)c2ccccc21 (stereo not drawn)	1.8	-11	98	137*	-18	1.1
c1cc2c(cc1Nc1nc(-c3ccc4c(c3)OCO4)cs1)OCCO2	1.2	12	137*	25	-2	0.9
CCOc1ccc(N(Cc2ccccc2F)C2=NC3CS(=O)(=O)CC3S2)cc1 (stereo not drawn)	1.1	-3	102	2	-17	1
CSc1ccccc1-c1nnc(-c2ccc(Cl)cc2Cl)o1	2.9	60*	122	6	x	0.4
O=C(O)c1ccc2c(c1)N(Cc1ccccc1)C(=O)c1ccccc1S2	x	x	x	x	-1	x
Cc1nn2cc(-c3ccccc3)nc2s1	5.4*	47	144*	114	x	0.5
COc1cccc(/C=N/N=C(\N)c2nonc2N)c1O	1.9	18	124	30	-11	0.8
CCCCCn1c(-c2ccco2)nc2nc3ccccc3nc21	0.91	-4	104	3	x	1
COc1ccccc1NC(=O)Nc1nc(C(C)(C)C)cs1	1.5	17	109	0	10	0.8
Cc1ccccc1OCCOc1cccc(/C=N/NC(=O)Cc2nnc(N)s2)c1	1.4	-1	123	83	6	1
O=C(CSc1nnc2c(n1)[nH]c1ccc(S(=O)(=O)N3CCOCC3)cc12)Nc1ccc(F)c(F)c1	1.3	3	110	12	-2	1
